Source: ChEMBL document CHEMBL4270642, “Boronic ester-linked macrocyclic lipopeptides as serine protease inhibitors targeting Escherichia coli type I signal peptidase” (Eur J Med Chem, 2018)
pIC50: −log10 of the molar value. Values after ≈ are worked out from the molar mass of the structure shown.

Tests used:
[1] = Hemolytic activity in human RBC at 100 uM after 45 mins by spectrophotometric method relative to control; assay type: ADME, cell-based, Erythrocyte; conditions: red blood cells (erythrocytes), read-out: Activity
Procedure, shortened: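 Heparinized human blood; red cells washed three times in Tyrode buffer pH 7.4. Compound at 100 µM final with 1% DMSO and 50% RBC, shaken (250 rpm) 45 min at 37 °C. Cells pelleted (1000 × g, 10 min); supernatant haemoglobin at 540 nm. Percent lysis relative to buffer-only and 2% Triton X-100 controls.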

[2] = target: Signal peptidase I (Escherichia coli K-12, UniProt P00803); assay: Inhibition of Escherichia coli type 1 signal peptidase lepB preincubated for 10 mins followed by Dabcyl-VGGTATAYGAFSRPGLE-(EDANS)-OH substrate addition measured after 2 hrs by FRET based assay
Procedure, shortened: (§1)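 EcLepB (about 50 nM estimated) preincubated 10 min with compound. Reaction started with Dabcyl/EDANS FRET peptide at 8 µM final (Km 20 µM). Fluorescence followed continuously at 535 nm, 22 °C, for 2 h. Cleavage rates plotted against inhibitor concentration; IC50 from non-linear regression of sigmoidal dose-response curves.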

[3] = system: Escherichia coli; assay: Antibacterial activity against Escherichia coli ATCC 25922 after 16 to 20 hrs by broth microdilution method; assay type: functional
Procedure, shortened: (§2)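 Broth microdilution in cation-adjusted Mueller-Hinton II per EUCAST/CLSI; two-fold compound series 64 down to 0.25 µg/mL final. Inoculum from fresh colonies (non-selective agar, 18-24 h, 35 ± 2 °C), adjusted to 0.5 McFarland, diluted to about 5 × 10^5 CFU/mL final. Static incubation 16-20 h at 35 ± 2 °C; MIC read visually as complete growth inhibition against medium-only wells.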

[4] = system: HepG2; assay: Cytotoxicity against human HepG2 cells after 72 hrs by FMSA; assay type: cell-based; conditions: HepG2, 72 h
Procedure, shortened: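 HepG2 (ATCC) grown in EMEM with 10% FBS, pen/strep, 2 mM L-glutamine, used up to 20 passages. Seeded at 1000 cells/well, cultured overnight, then dosed acoustically from DMSO stocks. Eight two-fold dilutions in duplicate from top 64 or 32 µM; 72 h at 37 °C, 5% CO2. Fluorescein diacetate hydrolysis read at ex 485/em 530 nm; IC50 by non-linear regression.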

[5] = system: Escherichia coli; assay: Antibacterial activity against tolC deficient Escherichia coli CH3130 after 16 to 20 hrs by broth microdilution method; assay type: functional; procedure, shortened: as §2
[6] = system: Escherichia coli; assay: Antibacterial activity against Escherichia coli D22 CGSG 5163 harboring Ips mutant after 16 to 20 hrs by broth microdilution method; assay type: functional
Procedure, shortened: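 Broth microdilution in cation-adjusted Mueller-Hinton II broth, following EUCAST and CLSI guidelines. Two-fold series at final concentrations 64 down to 0.25 µg/mL, with medium-only and growth controls. Inoculum from fresh colonies (18-24 h, 35 °C ± 2 °C) adjusted to 0.5 McFarland, final ≈5 × 10^5 CFU/mL. Plates incubated unshaken 16-20 h at 35 °C ± 2 °C. MIC read visually as complete inhibition of growth.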

[7] = system: Pseudomonas aeruginosa; assay: Antibacterial activity against Pseudomonas aeruginosa PAO1 after 16 to 20 hrs by broth microdilution method; assay type: functional; procedure, shortened: as §2
[8] = system: Pseudomonas aeruginosa; assay: Antibacterial activity against efflux defective Pseudomonas aeruginosa PAO750 after 16 to 20 hrs by broth microdilution method; assay type: functional; procedure, shortened: as §2
[9] = system: Klebsiella pneumoniae; assay: Antibacterial activity against Klebsiella pneumoniae ATCC 13883 after 16 to 20 hrs by broth microdilution method; assay type: functional; procedure, shortened: as §2
[10] = system: Acinetobacter baumannii; assay: Antibacterial activity against Acinetobacter baumannii ATCC 19606 after 16 to 20 hrs by broth microdilution method; assay type: functional; conditions: ATCC 19606 = CIP 70.34 = JCM 6841; procedure, shortened: as §2
[11] = system: Staphylococcus aureus; assay: Antibacterial activity against Staphylococcus aureus ATCC 29213 after 16 to 20 hrs by broth microdilution method; assay type: functional; procedure, shortened: as §2
[12] = target: Signal peptidase I (Escherichia coli K-12) (UniProt P00803); assay: Inhibition of Escherichia coli type 1 signal peptidase lepB assessed as residual activity at 10 uM preincubated for 10 mins followed by Dabcyl-VGGTATAYGAFSRPGLE-(EDANS)-OH substrate addition measured after 2 hrs by FRET based assay (reference value: 100%); procedure, shortened: as §1
[13] = target: Signal peptidase I (Escherichia coli K-12) (UniProt P00803); assay: Inhibition of Escherichia coli type 1 signal peptidase lepB assessed as residual activity at 5 uM preincubated for 10 mins followed by Dabcyl-VGGTATAYGAFSRPGLE-(EDANS)-OH substrate addition measured after 2 hrs by FRET based assay (reference value: 100%); procedure, shortened: as §1
[14] = target: Signal peptidase I (Escherichia coli K-12) (UniProt P00803); assay: Inhibition of Escherichia coli type 1 signal peptidase lepB assessed as residual activity at 2.5 uM preincubated for 10 mins followed by Dabcyl-VGGTATAYGAFSRPGLE-(EDANS)-OH substrate addition measured after 2 hrs by FRET based assay (reference value: 100%); procedure, shortened: as §1
[15] = target: Signal peptidase I (Escherichia coli K-12) (UniProt P00803); assay: Inhibition of Escherichia coli type 1 signal peptidase lepB assessed as residual activity at 1.25 uM preincubated for 10 mins followed by Dabcyl-VGGTATAYGAFSRPGLE-(EDANS)-OH substrate addition measured after 2 hrs by FRET based assay (reference value: 100%); procedure, shortened: as §1
[16] = target: Signal peptidase I (Escherichia coli K-12) (UniProt P00803); assay: Inhibition of Escherichia coli type 1 signal peptidase lepB assessed as residual activity at 0.625 uM preincubated for 10 mins followed by Dabcyl-VGGTATAYGAFSRPGLE-(EDANS)-OH substrate addition measured after 2 hrs by FRET based assay (reference value: 100%); procedure, shortened: as §1
[17] = target: Signal peptidase I (Escherichia coli K-12) (UniProt P00803); assay: Inhibition of Escherichia coli type 1 signal peptidase lepB assessed as residual activity at 0.3125 uM preincubated for 10 mins followed by Dabcyl-VGGTATAYGAFSRPGLE-(EDANS)-OH substrate addition measured after 2 hrs by FRET based assay (reference value: 100%); procedure, shortened: as §1
[18] = target: Signal peptidase I (Escherichia coli K-12) (UniProt P00803); assay: Inhibition of Escherichia coli type 1 signal peptidase lepB assessed as residual activity at 0.1563 uM preincubated for 10 mins followed by Dabcyl-VGGTATAYGAFSRPGLE-(EDANS)-OH substrate addition measured after 2 hrs by FRET based assay (reference value: 100%); procedure, shortened: as §1
[19] = target: Signal peptidase I (Escherichia coli K-12) (UniProt P00803); assay: Inhibition of Escherichia coli type 1 signal peptidase lepB assessed as residual activity at 0.0781 uM preincubated for 10 mins followed by Dabcyl-VGGTATAYGAFSRPGLE-(EDANS)-OH substrate addition measured after 2 hrs by FRET based assay (reference value: 100%); procedure, shortened: as §1
[20] = target: Signal peptidase I (Escherichia coli K-12) (UniProt P00803); assay: Inhibition of Escherichia coli type 1 signal peptidase lepB assessed as residual activity at 0.0391 uM preincubated for 10 mins followed by Dabcyl-VGGTATAYGAFSRPGLE-(EDANS)-OH substrate addition measured after 2 hrs by FRET based assay (reference value: 100%); procedure, shortened: as §1
[21] = target: Signal peptidase I (Escherichia coli K-12) (UniProt P00803); assay: Inhibition of Escherichia coli type 1 signal peptidase lepB assessed as residual activity at 0.0195 uM preincubated for 10 mins followed by Dabcyl-VGGTATAYGAFSRPGLE-(EDANS)-OH substrate addition measured after 2 hrs by FRET based assay (reference value: 100%); procedure, shortened: as §1
[22] = target: Signal peptidase I (Escherichia coli K-12) (UniProt P00803); assay: Inhibition of Escherichia coli type 1 signal peptidase lepB assessed as residual activity at 0.0098 uM preincubated for 10 mins followed by Dabcyl-VGGTATAYGAFSRPGLE-(EDANS)-OH substrate addition measured after 2 hrs by FRET based assay (reference value: 100%); procedure, shortened: as §1
[23] = target: Signal peptidase I (Escherichia coli K-12) (UniProt P00803); assay: Inhibition of Escherichia coli type 1 signal peptidase lepB assessed as residual activity at 0.0049 uM preincubated for 10 mins followed by Dabcyl-VGGTATAYGAFSRPGLE-(EDANS)-OH substrate addition measured after 2 hrs by FRET based assay (reference value: 100%); procedure, shortened: as §1
[24] = target: Signal peptidase I (Escherichia coli K-12) (UniProt P00803); assay: Inhibition of Escherichia coli type 1 signal peptidase lepB assessed as residual activity at 0.0024 uM preincubated for 10 mins followed by Dabcyl-VGGTATAYGAFSRPGLE-(EDANS)-OH substrate addition measured after 2 hrs by FRET based assay (reference value: 100%); procedure, shortened: as §1
[25] = target: Signal peptidase I (Escherichia coli K-12) (UniProt P00803); assay: Inhibition of Escherichia coli type 1 signal peptidase lepB assessed as residual activity at 0.0012 uM preincubated for 10 mins followed by Dabcyl-VGGTATAYGAFSRPGLE-(EDANS)-OH substrate addition measured after 2 hrs by FRET based assay (reference value: 100%); procedure, shortened: as §1

Chain of Signal peptidase I (P00803 whole entry): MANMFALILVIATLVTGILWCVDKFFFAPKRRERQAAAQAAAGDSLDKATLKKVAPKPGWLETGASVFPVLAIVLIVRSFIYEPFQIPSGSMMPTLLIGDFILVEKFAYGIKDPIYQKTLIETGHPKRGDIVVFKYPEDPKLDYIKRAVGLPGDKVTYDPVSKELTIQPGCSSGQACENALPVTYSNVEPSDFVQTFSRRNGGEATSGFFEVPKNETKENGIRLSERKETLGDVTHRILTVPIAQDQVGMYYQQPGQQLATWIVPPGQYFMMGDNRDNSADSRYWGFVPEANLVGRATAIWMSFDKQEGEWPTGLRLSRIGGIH
Chain of Signal peptidase I (Escherichia coli K-12) (P00803 whole entry): as above

SMILES	hemolysis at 0.75 h, 100 µM [1]	pIC50 [2]	MIC [3]	pIC50 [4]	MIC [5]	MIC [6]	MIC [7]	MIC [8]	MIC [9]	MIC [10]	MIC [11]	Activity [12]	Activity [13]	Activity [14]	Activity [15]	Activity [16]	Activity [17]	Activity [18]	Activity [19]	Activity [20]	also measured
CCCCCCc1ccc(-c2ccc(C(=O)N3CC(CN)C[C@H]3C(=O)N[C@H](C(=O)N[C@@H](C)C(=O)N[C@@H](CC(N)=O)C(=O)N[C@@H](C)B(O)O)[C@@H](C)O)cc2)cc1 (some centres undefined)	2.5%	8.22	16 µM	4.80	–	–	–	–	–	–	–	–	–	–	–	–	–	–	–	–	–
C[C@@H]1NC(=O)[C@@H](NC(=O)[C@H](C)NC(=O)[C@@H](NC(=O)[C@H](CCCN)NC(=O)c2ccc(-c3ccccc3)cc2)[C@@H](C)O)Cc2cn(nn2)CCO[C@@H]2C[C@@H]3OB1O[C@@H]3C2	0.2%	7.14	> 64 µg/mL	< 4.19	> 64 µg/mL	> 64 µg/mL	> 64 µg/mL	> 64 µg/mL	> 64 µg/mL	> 64 µg/mL	> 64 µg/mL	7.2%	9.7%	9.9%	10.6%	11.8%	12%	26.4%	48.6%	68.9%	Activity [21]: 83.8%; Activity [22]: 88.3%; Activity [23]: 84.9%; Activity [24]: 94.6%; Activity [25]: 100%
CCCCCCc1ccc(-n2cc(C(=O)N[C@@H](CCCN)C(=O)N[C@H](C(=O)N[C@@H](C)C(=O)N[C@H]3Cc4cn(nn4)CCO[C@@H]4C[C@@H]5OB(O[C@@H]5C4)[C@H](C)NC3=O)[C@@H](C)O)ccc2=O)cc1	0.03%	6.31	> 64 µg/mL	< 4.19	> 64 µg/mL	> 64 µg/mL	> 64 µg/mL	> 64 µg/mL	> 64 µg/mL	> 64 µg/mL	64 µg/mL (≈ 70.9 µM)	17%	15.8%	17.3%	24.3%	32.6%	59.3%	90%	95.3%	98.3%	Activity [21]: 111%; Activity [22]: 98.8%; Activity [23]: 101%; Activity [24]: 101%; Activity [25]: 109%
